# How the values were obtained:
# SARS-CoV-2 = assay: Antiviral activity against SARS COV-2 infected in monkey vero cells assessed as reduction in virus-induced cytopathic effect preincubated with virus for 1 hr followed by cell infection and measured after 5 days by microscopic analysis; format: functional, organism-based; settings: Severe acute respiratory syndrome coronavirus 2, Vero
# Vero = assay: Cytotoxicity in African green monkey Vero cells assessed as reduction in cell viability measured after 5 days by resazurin dye based assay; settings: chlorocebus sabaeus, vero, 120 h; time 5 day
# Outline: (§1)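 Cells (about 10⁵/well, 5% FBS) were added to two-fold compound dilutions (eight concentrations from 100 μM; DMSO control) and held 5 days at 36.5 °C in CO2. Medium was then replaced with resazurin (25 μg/mL) for 4 h and stopped with SDS. Fluorescence was read at Ex 525 / Em 580–640 nm, with background wells without resazurin subtracted. Done in two replicates; CC50 calculated.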
# Human alphaherpesvirus 3 [1] = assay: Antiviral activity against thymidine kinase deficient Varicella zoster virus; format: functional, organism-based
# Outline: (§2)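 Confluent HEL cultures received 100 CCID50 or 20 PFU of virus, with 2 h adsorption before inoculum removal. Cells were then incubated with compound from 100 μM downward. Cytopathicity or plaques were scored once untreated infected controls reached completion.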
# [2] = Selectivity index, ratio of CC50 for pig PEK cells to EC50 for Antiviral activity against Tick-borne virus encephalitis infected in pig PEK cells; format: toxicity, cell-based; settings: read-out: Ratio CC50/EC50
# Human betaherpesvirus 5 [3] = assay: Antiviral activity against Human cytomegalovirus AD169; format: functional, organism-based; settings: Human betaherpesvirus 5, AD169; outline: as §2
# [4] = Selectivity index, ratio of CC50 for human HEL cells to EC50 for antiviral activity against thymidine kinase deficient Varicella zoster virus; format: toxicity; settings: read-out: Ratio CC50/EC50
# Human betaherpesvirus 5 [5] = assay: Antiviral activity against Human cytomegalovirus Davis; format: functional, organism-based; settings: Human betaherpesvirus 5, Davis; outline: as §2
# MDCK = assay: Cytotoxicity in dog MDCK cells assessed as reduction in cell viability measured after 3 days by beckman coulter counting method; format: cell-based, Canis lupus familiaris; settings: mdck, 72 h, time 3 day
# Outline: (§3)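 Cells were seeded at 5 × 10³/well, grown 24 h, then exposed to compound from 100 μM downward for 3 days at 37 °C. Cell number was counted with a Coulter counter.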
# [6] = Selectivity index, ratio of CC50 for pig PEK cells to EC50 for Antiviral activity against Powassan virus infected in pig PEK cells; format: toxicity, cell-based; settings: read-out: Ratio CC50/EC50
# [7] = Cytotoxicity in pig PEK cells assessed as reduction in cell viability measured after 5 days by resazurin dye based assay; design: species or system Sus scrofa, Kidney; settings: 120 h, time 5 day; outline: as §1
# Influenza A virus = assay: Antiviral activity against Influenza A virus (H1N1) infected in MDCK cells assessed as reduction in cytopathic effect preincubated with cells for 1 hrs followed by viral addition and measured after 24 hrs by Reed-Muench method; format: functional, organism-based
# Outline: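 MDCK monolayers were pre-incubated 1 h at 37 °C with 3-fold compound dilutions (from 2 mg/mL DMSO stock), then infected at MOI 1 for 24 h. Supernatant yield was titrated by 10-fold dilutions on fresh MDCK for 72 h. Titre was read by hemagglutination with 1% chicken erythrocytes and calculated by Reed-Muench as TID50 per 100 μL.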
# HEp-2 = assay: Cytotoxicity in human Hep2 cells assessed as reduction in cell viability measured after 3 days by beckman coulter counting method; format: functional; settings: HEp-2, 72 h, time 3 day
# Outline: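 Hep2 cells seeded at 5 × 10³ cells/well and allowed to grow 24 h, then exposed to compound dilutions starting at 100 μM for 3 days at 37 °C. Cell number measured by Coulter counter.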
# [8] = system: Respiratory syncytial virus; assay: Antiviral activity against Respiratory syncytial virus assessed as reduction in virus-induced cytopathic effect by MTS assay; format: functional, organism-based; settings: human respiratory syncytial virus
# [9] = Selectivity index, ratio of CC50 for African green monkey Vero cells to EC50 for Antiviral activity against Chikungunya virus infected in African green monkey Vero cells; format: toxicity; settings: read-out: Ratio CC50/EC50
# [10] = Selectivity index, ratio of CC50 for human HEL cells to EC50 for antiviral activity against thymidine kinase positive Varicella zoster virus; format: toxicity; settings: read-out: Ratio CC50/EC50
# Powassan virus = assay: Antiviral activity against Powassan virus infected in pig PEK cells assessed as reduction in virus plaque formation preincubated with virus for 1 hr followed by cell infection and measured after 1 hr by crystal violet staining based assay; format: functional, organism-based
# Human alphaherpesvirus 3 [11] = assay: Antiviral activity against thymidine kinase positive Varicella zoster virus; format: functional, organism-based; outline: as §2
# Chikungunya virus = assay: Antiviral activity against Chikungunya virus infected in African green monkey Vero cells assessed as reduction in virus plaque formation preincubated with virus for 1 hr followed by cell infection and measured after 1 hr by crystal violet staining based assay; format: functional, organism-based
# [12] = system: Tick-borne encephalitis virus; assay: Antiviral activity against Tick-borne encephalitis virus infected in pig PEK cells assessed as reduction in virus plaque formation preincubated with virus for 1 hr followed by cell infection and measured after 1 hr by crystal violet staining based assay; format: functional, organism-based
# HEL = assay: Cytotoxicity against human HEL cells assessed as reduction in cell viability measured after 3 days by beckman coulter counting method; format: cell-based; settings: 72 h, time 3 day; outline: as §3
# [13] = system: Omsk hemorrhagic fever virus; assay: Antiviral activity against Omsk hemorrhagic fever virus infected in pig PEK cells assessed as reduction in virus plaque formation preincubated with virus for 1 hr followed by cell infection and measured after 1 hr by crystal violet staining based assay; format: functional, organism-based
compound,measurement,setting,value
NCCOc1cccc2c1Nc1nc(=O)n([C@H]3C[C@H](O)[C@@H](CO)O3)cc1O2,EC50,SARS-CoV-2,1.12 µM
same,CC50,Vero,1.81 µM
COc1ccc(C(OC[C@H]2O[C@@H](n3cc4c(nc3=O)Nc3ccccc3O4)[C@H](OC)[C@@H]2O)(c2ccccc2)c2ccc(OC)cc2)cc1,EC50,SARS-CoV-2,12.4 µM
same,CC50,Vero,26.5 µM
CCCCCCCCCOc1ccc2c(c1)Nc1nc(=O)n([C@H]3C[C@H](O)[C@@H](CO)O3)cc1O2,EC50,Human alphaherpesvirus 3 [1],14.2 µM
same,selectivity ratio,[2],> 18
same,EC50,Human betaherpesvirus 5 [3],> 100 µM
same,selectivity ratio,[4],> 8
same,EC50,Human betaherpesvirus 5 [5],> 100 µM
same,CC50,MDCK,> 100 µM
same,selectivity ratio,[6],> 13
same,CC50,[7],> 100 µM
same,EC50,Influenza A virus,> 40 µM
same,EC50,SARS-CoV-2,> 100 µM
same,CC50,HEp-2,> 100 µM
same,EC50,[8],> 100 µM
same,selectivity ratio,[9],> 13
same,selectivity ratio,[10],> 500
same,EC50,Powassan virus,7.7 µM
same,EC50,Human alphaherpesvirus 3 [11],0.2 µM
same,EC50,Chikungunya virus,7.4 µM
same,CC50,Vero,> 100 µM
same,EC50,[12],5.3 µM
same,CC50,HEL,> 100 µM
CO[C@@H]1[C@H](O)[C@@H](CO)O[C@H]1n1cc2c(nc1=O)Nc1ccccc1O2,EC50,SARS-CoV-2,> 100 µM
same,CC50,Vero,> 100 µM
COc1ccc(C(OC[C@H]2O[C@@H](n3cc4c(nc3=O)Nc3ccccc3O4)[C@H](O)[C@@H]2O)(c2ccccc2)c2ccc(OC)cc2)cc1,EC50,SARS-CoV-2,11.5 µM
same,CC50,Vero,15.9 µM
COc1ccc(C(OC[C@H]2O[C@@H](n3cc4c(nc3=O)Nc3c(OCCN)cccc3O4)C[C@@H]2O)(c2ccccc2)c2ccc(OC)cc2)cc1,EC50,SARS-CoV-2,> 100 µM
same,CC50,Vero,> 100 µM
Nc1onc(C(=O)OCC23CC4CC(CC(C4)C2)C3)c1CCc1ccccc1,CC50,[7],> 100 µM
same,EC50,Powassan virus,15 µM
same,EC50,[13],15 µM
same,EC50,[12],4 µM
NOCN1c2ccccc2Oc2cn([C@H]3C[C@H](O)[C@@H](CO)O3)c(=O)nc21,EC50,SARS-CoV-2,> 100 µM
same,CC50,Vero,> 100 µM
CCCCCCCCCOc1ccc2c(c1)Nc1nc(=O)n(COCCO)cc1O2,EC50,Human alphaherpesvirus 3 [1],> 100 µM
same,EC50,Human betaherpesvirus 5 [3],> 100 µM
same,EC50,Human betaherpesvirus 5 [5],> 100 µM
same,CC50,MDCK,> 100 µM
same,EC50,Influenza A virus,> 100 µM
same,EC50,SARS-CoV-2,> 100 µM
same,EC50,Human alphaherpesvirus 3 [11],> 100 µM
same,CC50,HEL,> 100 µM
O=c1nc2c(cn1[C@@H]1O[C@H](CO)[C@@H](O)[C@H]1O)Oc1ccccc1N2,EC50,SARS-CoV-2,> 100 µM
same,CC50,Vero,> 100 µM
NCCOc1cccc2c1Nc1nc(=O)n([C@@H]3O[C@H](CO)[C@@H](O)[C@H]3O)cc1O2,EC50,SARS-CoV-2,2.52 µM
same,CC50,Vero,2.92 µM
COc1ccc(C(OC[C@H]2O[C@@H](n3cc4c(nc3=O)Nc3c(OCCN)cccc3O4)[C@H](O)[C@@H]2O)(c2ccccc2)c2ccc(OC)cc2)cc1,EC50,SARS-CoV-2,> 100 µM
same,CC50,Vero,> 100 µM
CCCCCCCCCCOc1ccc2c(c1)N(C)c1nc(=O)n([C@H]3C[C@H](O)[C@@H](CO)O3)cc1O2,EC50,Human alphaherpesvirus 3 [1],15.1 µM
same,EC50,Human betaherpesvirus 5 [3],> 20 µM
same,selectivity ratio,[4],> 6
same,EC50,Human betaherpesvirus 5 [5],20 µM
same,CC50,MDCK,> 40 µM
same,CC50,[7],79 µM
same,EC50,Influenza A virus,23 µM
same,EC50,SARS-CoV-2,> 100 µM
same,CC50,HEp-2,> 100 µM
same,EC50,[8],> 100 µM
same,selectivity ratio,[9],83
same,selectivity ratio,[10],> 11
same,EC50,Powassan virus,0.45 µM
same,EC50,Human alphaherpesvirus 3 [11],10.7 µM
same,EC50,Chikungunya virus,0.71 µM
same,CC50,Vero,59 µM
same,EC50,[12],5.4 µM
same,CC50,HEL,> 100 µM
CN1c2ccccc2Oc2cn([C@H]3C[C@H](O)[C@@H](CO)O3)c(=O)nc21,EC50,Human alphaherpesvirus 3 [1],> 100 µM
same,EC50,Human betaherpesvirus 5 [3],> 100 µM
same,EC50,Human betaherpesvirus 5 [5],> 100 µM
same,CC50,MDCK,> 100 µM
same,CC50,[7],> 100 µM
same,EC50,SARS-CoV-2,> 100 µM
same,CC50,HEp-2,> 100 µM
same,EC50,[8],> 100 µM
same,EC50,Powassan virus,> 50 µM
same,EC50,Human alphaherpesvirus 3 [11],> 100 µM
same,EC50,Chikungunya virus,> 50 µM
same,CC50,Vero,> 100 µM
same,EC50,[12],40 µM
same,CC50,HEL,> 100 µM
CCCCCCCCOc1ccc2c(c1)N(C)c1nc(=O)n([C@H]3C[C@H](O)[C@@H](CO)O3)cc1O2,EC50,Human alphaherpesvirus 3 [1],> 100 µM
same,selectivity ratio,[2],> 4
same,EC50,Human betaherpesvirus 5 [3],> 100 µM
same,EC50,Human betaherpesvirus 5 [5],> 100 µM
same,CC50,MDCK,> 100 µM
same,selectivity ratio,[6],> 7
same,CC50,[7],> 100 µM
same,EC50,Influenza A virus,104 µM
same,EC50,SARS-CoV-2,> 100 µM
same,CC50,HEp-2,> 100 µM
same,EC50,[8],> 100 µM
same,selectivity ratio,[9],> 4
same,selectivity ratio,[10],74
same,EC50,Powassan virus,13.3 µM
same,EC50,Human alphaherpesvirus 3 [11],8.7 µM
same,EC50,Chikungunya virus,23.8 µM
same,CC50,Vero,> 100 µM
same,EC50,[12],22 µM
same,CC50,HEL,> 100 µM
CCCCCCCCCOc1ccc2c(c1)N(C)c1nc(=O)n([C@H]3C[C@H](O)[C@@H](CO)O3)cc1O2,EC50,Human alphaherpesvirus 3 [1],> 20 µM
same,selectivity ratio,[2],> 40
same,EC50,Human betaherpesvirus 5 [3],> 100 µM
same,EC50,Human betaherpesvirus 5 [5],> 100 µM
same,CC50,MDCK,> 100 µM
same,selectivity ratio,[6],> 42
same,CC50,[7],> 100 µM
same,EC50,Influenza A virus,35 µM
same,EC50,SARS-CoV-2,> 100 µM
same,CC50,HEp-2,> 100 µM
same,EC50,[8],> 100 µM
same,selectivity ratio,[9],> 15
same,EC50,Powassan virus,2.4 µM
same,EC50,Human alphaherpesvirus 3 [11],> 20 µM
same,EC50,Chikungunya virus,6.3 µM
same,CC50,Vero,> 100 µM
same,EC50,[12],2.53 µM
same,CC50,HEL,> 100 µM
Nc1ccn(C[C@@H](CO)OCP(=O)(O)O)c(=O)n1 [CIDOFOVIR],EC50,Human betaherpesvirus 5 [5],0.61 µM
same,CC50,HEL,> 300 µM
Nc1nc(O)c2ncn(COC(CO)CO)c2n1 [GANCICLOVIR],EC50,Human betaherpesvirus 5 [3],19 µM
same,EC50,Human betaherpesvirus 5 [5],1.79 µM
same,CC50,HEL,> 300 µM
O=c1nc(NO)ccn1[C@@H]1O[C@H](CO)[C@@H](O)[C@H]1O [N-HYDROXYCYTIDINE],EC50,SARS-CoV-2,7.4 µM
same,CC50,Vero,> 100 µM
CCC(CC)O[C@@H]1C=C(C(=O)O)C[C@H](N)[C@H]1NC(C)=O [OSELTAMIVIR CARBOXYLATE],CC50,MDCK,> 100 µM
same,EC50,Influenza A virus,2.9 µM
NC(=O)c1ncn([C@@H]2O[C@H](CO)[C@@H](O)[C@H]2O)n1 [RIBAVIRIN],CC50,HEp-2,250 µM
same,EC50,[8],2 µM
